Results gathered from unrelated publications.
Target: Calcium/calmodulin-dependent protein kinase kinase 2 (CAMKK2, Homo sapiens, UniProt Q96RR4)

COc1ccnn2ncc(-c3ccnc(N(C)C)n3)c12  remaining binding (binding; 1 µM): 80%
CCC(=N\O)/C(C)=C/c1ccc(F)cc1  remaining binding (cell-free assay; competition with immobilised ligand; 1 µM): 98%
c1cnn2ncc(-c3ccnc(N4CCC45COC5)n3)c2c1  remaining binding (binding; 1 µM): 80%
O=C(NCC1CCOCC1)c1n[nH]cc1NC(=O)c1c(F)cccc1F  remaining binding (binding; competition with immobilised ligand; 1 µM): 68%
CN(c1nccc(-c2cnn3ncccc23)n1)C1CC1  remaining binding (binding; 1 µM): 100%
O=C(NCCCN1CCOCC1)c1ccc(Nc2nccc(-c3cc4ccccc4s3)n2)cc1  remaining binding (binding; competition with immobilised ligand; 1 µM): 81%
CCN1CCN(Cc2ccc(C(=O)Nc3ccc(C)c(Oc4ccc5c(c4)CC(=O)N5)c3)cc2C(F)(F)F)CC1  remaining binding (binding; competition with immobilised ligand; 1 µM): 96%
C[C@H](c1ccc(F)cc1)N(Cc1cccc(C(=O)O)c1)C(=O)c1cnc2ccccc2c1  remaining binding (cell-free assay; competition with immobilised ligand; 1 µM): 95%
COc1ncc2cc3ccccc3nc2c1C#N  remaining binding (cell-free assay; competition with immobilised ligand; 5 µM): 96%
Cc1cnc(Nc2ccc(C(=O)N3CCC(N4CCCC4)CC3)cc2)nc1-c1cc2ccccc2s1  remaining binding (binding; competition with immobilised ligand; 1 µM): 81%
CNC(=O)[C@@H]1CC[C@@H](n2c(-c3ccc4cnccc4c3)nc3ccc(C(=O)NCc4cccc(C(N)=O)c4)cc32)C1  remaining binding (binding; competition with immobilised ligand; 1 µM): 85%
C[C@@H](c1cccc(C#N)c1)n1cc(Cl)cc(C(N)=O)c1=N  remaining binding (cell-free assay; competition with immobilised ligand; 1 µM): 100%
C[C@H]1CCN(c2nccc(-c3cnn4ncccc34)n2)C1  remaining binding (binding; 1 µM): 74%
CC(C)CC(=O)N1CCc2nc(-c3ccc(Br)cc3)nc(N(C)Cc3ccccc3)c2C1  remaining binding (cell-free assay; competition with immobilised ligand; 0.1 µM): 100%
N[C@H]1CCN(c2nccc(-c3cnn4ncccc34)n2)C1  remaining binding (binding; 1 µM): 100%
CC1=C(C#N)C(c2ccc3c(c2)c(NC(=O)c2ccccc2C)nn3C)C(C#N)=C(C)N1  remaining binding (cell-free assay; competition with immobilised ligand; 1 µM): 100%
Nc1ncc2c(n1)-c1c([nH]c3ccc(C#CC4CC4)cc13)CCCC2  remaining binding (binding; competition with immobilised ligand; 1 µM): 94%
CC1CCCN1c1nccc(-c2cnn3ncccc23)n1 (centres unmarked)  remaining binding (binding; 1 µM): 100%
CO[C@@H](C)c1c(Nc2ccc([C@H](N(C)C(=O)C3CCS(=O)(=O)CC3)C(F)(F)F)cc2)cnc2cc(Cl)nn12  remaining binding (cell-free assay; competition with immobilised ligand; 1 µM): 80%
c1cncc(-c2cccc(Nc3nccc(NC4CCCCC4)n3)c2)c1  remaining binding (binding; competition with immobilised ligand; 10 µM): 69%
